This excerpt belongs to a sample that is enriched for hits.
HSF1 inh: HSF1 inhibitors in luciferase reporter cells, primary screen, cell-based, NIH3T3, luminescence | AID 2098, 2009 | NIH3T3-HGL HSE-luciferase, MG132-induced, luminescence 8 h; hits give low values | activity change, negative = inhibition, % at 7.5 µM (by protocol) | 300,000 tested, 0.77% active;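 active = more than half of replicate wells show activity change below -50%, luminescence cut by over half; inconclusive = some wells, but at most half, below -50%; inactive = no replicate well below -50%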;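 also: luciferase reports HSF-1 transcriptional activity via heat shock element; 0% = median of DMSO wells and -100% = zero luminescence signal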
HSF-1 act: HSF-1 activators, primary screen, NIH3T3-HGL cells, MG132 stress, luminescence, single point | NIH3T3-HGL HSF-1 luciferase reporter, 8 h; 100% = twice DMSO control signal | activation, % at 9 µM | 300,000 tested, 1.7% active;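 active = mean replicate activation of at least 50% with a set share of replicates each reaching 50%; inconclusive = only one of those two conditions met; inactive = mean below 50% and too few replicates reaching it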;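 also: 0% = median of the neutral control wells and 100% = twice that signal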
T cruzi repl: inhibitors of intracellular T. cruzi growth, primary screen, luminescence, NIH3T3 host cells | T. cruzi beta-gal in NIH3T3, 90 h | 300,000 tested, 1.4% active | AID 1885, 2009 | inhibition, % (test concentration not listed);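 active = mean inhibition across valid replicates above about 55%, limit read from the data; inconclusive = mean below that limit but half or more replicates reach it; inactive = mean below it, under half of replicates reach it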;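 also: signal also drops with host cell toxicity which is not excluded here; 0% = plate median of DMSO wells and 100% = zero luminescence signal; higher percent means less beta-gal luminescence so fewer parasites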
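Assay system: NIH/3T3 host cells with β-galactosidase reporter T. cruzi; input: 5,000 host fibroblasts per well; compound: single 50 nL compound addition per well in DMSO; timing: ≥90 h infection period, 3 h prior cell attachment; measured by: GalScreen β-gal luminescence, detergent lysis, 60 min; evaluation: percent inhibition of parasite-derived β-gal signal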
Lmaj promast: Leishmania major promastigote growth inhibition, primary screen. Leishmania major promastigotes, resazurin fluorescence viability. inhibition, % at 10 µM. 200,000 tested, 9% active. AID 1063, 2008; in the data active = inhibition above about 50%;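 also: promastigotes grown with compound for 44 hours at 28 °C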
Hsp70 activator: Hsp70 transcriptional activators, primary screen, cell-based, HeLa, Hsp70 promoter luciferase, luminescence, 10 µM. activation, % at 10 µM. AID 1203, 2008. HeLa Hsp70 promoter luciferase reporter; scaled: vehicle 0, proteasome-inhibitor control 100%. 200,000 tested, 0.04% active;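 active = activation above the mean across all tested compounds plus 3 SD, cutoff set per campaign, cut at about 5.5% in these data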;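 also: 100% = MG132 at 30 µM as the positive control and 0% = DMSO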
An asterisk follows results filed as active; u = inconclusive; x = no result shown.

SMILES | HSF1 inh | HSF-1 act | T cruzi repl | Lmaj promast | Hsp70 activator
N#CC1=C(N)Oc2n[nH]c(-c3ccc(F)cc3)c2C1c1ccncc1 (centres undefined) | 32 | 67* | -4 | -2 | 0
CN(CCCNC(=O)c1cc2c(Cl)nc3ccccc3c2s1)Cc1ccccc1 | 7 | -10 | 69* | 93* | 0
COc1cccc(N2CCN(c3cnc4ccccc4n3)CC2)c1 | x | x | 12 | 70* | 0
N#Cc1c(Cl)nc2c(c1C#N)CCCC2 | -11 | -26 | -18 | x | x
COc1ccccc1N(CC(=O)Nc1ccccc1C(=O)N1CCOCC1)S(C)(=O)=O | -5 | -7 | 1 | x | x
CN1CCN(C(=S)NC(CC(=O)c2ccccc2)c2ccccc2)CC1 (centres undefined) | -7 | 9 | 7 | x | x
COc1ccc(NC(=S)N(Cc2ccc(C)cc2)Cc2ccccn2)cc1 | 11 | 37 | 77* | 95* | 0
C=CCN(CC=C)C(=O)c1cc(Cl)ccc1[N+](=O)[O-] | -14 | -12 | 4 | 51* | 0
CC(=O)c1ccc(NC(=S)N2CCN(CCN3C(=O)c4cccc5cccc(c45)C3=O)CC2)cc1 | 3 | 15 | 8 | 13 | 0
Cc1cc2c(cc1S(=O)(=O)N1CC(C)CC(C)C1)OCC(=O)N2 (centres undefined) | -5 | 3 | 4 | x | x
CC(C)NC(=O)COC(=O)c1cccc(NS(=O)(=O)/C=C/c2ccccc2)c1 | 3 | 14 | 2 | -3 | 0
COc1ccc(Cn2c(C)ccc2C)cc1 | -23 | -36 | 24 | -8 | 0
CC(C)C(C)(C#N)NC(=O)CSc1nc(C2CCCCC2)n(-c2ccccc2)n1 (centres undefined) | -4 | -3 | 10 | 80* | 0
C=COCCNC(=S)N1CCOCCOCCN(C(=S)NCCOC=C)CCOCC1 | -2 | -10 | 8 | 0 | 0
COc1ccc(/C=N/NS(=O)(=O)c2ccccc2)cc1OS(=O)(=O)c1ccccc1 | -7 | 9 | -1 | -2 | 0
COCCNC(=O)c1ccccc1NC(=O)c1ccccc1N(C)S(=O)(=O)c1ccccc1 | 1 | 23 | 11 | 0 | 0
COc1cc(CNCCCN2CCOCC2)cc(Br)c1OCc1ccc(Cl)cc1 | 0 | -9 | 59* | 100* | 0
CC1CCCN(CCOc2ccc3ccccc3c2Br)C1 (centres undefined) | 13 | 8 | 37 | 88* | 0
COc1ccccc1Nc1nc(-c2sc(NC(=O)c3ccccc3)nc2C)cs1 | 9 | 12 | -34 | 81* | 0
Cc1ccccc1OCCNc1cc(N2CCNCC2)ccc1[N+](=O)[O-] | 5 | 6 | 35 | 100* | 0
COc1ccc(Cc2nnc(SCC(=O)Nc3ccc(N4CCOCC4)cc3)n2C)cc1 | -13 | -1 | -15 | x | x
O=C(CCc1nc2ccccc2c(=O)[nH]1)NNC(=O)COc1ccccc1Cl | -1 | -7 | -9 | x | x
CN1CCN(c2c(/C=N/O)c3ccccc3n2C)CC1 | -2 | -7 | -14 | x | x
Clc1cccc(Cl)c1OCCCCN1CCCCC1 | -7 | -7 | 18 | x | x
CCN(CC)C(=O)COc1ccc(C=O)cc1OC | 38 | 75* | 12 | -4 | 0
SMILES | HSF1 inh | HSF-1 act | T cruzi repl | Lmaj promast | Hsp70 activator
OC(COc1ccc2c(c1)OCO2)CN1CCN(c2ccccc2)CC1 (centres undefined) | 4 | -5 | 6 | -2 | 0
COc1cccc(N(CC(=O)NC2CCCCC2)C(=O)Cn2nnc(-c3ccc(C)o3)n2)c1 | -3 | 10 | 13 | x | x
O=C(Nc1ccc(Cc2ccncc2)cc1)c1cccc([N+](=O)[O-])c1 | 0 | 11 | -4 | 74* | 0
CC(C)(C)c1ccc(OCCON2C(=O)CCC2=O)c(Cl)c1 | 6 | 10 | -12 | -2 | 0
COc1ccc(/C=C(/C#N)C(=O)Nc2ccccc2C)cc1C(=O)O | -5 | 13 | -11 | 59* | 0
N#C/C(=C/c1ccc(C(=O)O)cc1)C(=O)Nc1ccccc1 | -3 | 0 | -9 | -5 | 0
CN(C(=O)CSc1nnc(COc2ccccc2F)n1N)C1CCS(=O)(=O)C1 (centres undefined) | 4 | 4 | -6 | x | x
COc1cc([C@H]2[C@@H]3CCCC[C@]3(O)CCN2CC(=O)Nc2ccc(C)cc2C)ccc1O | 4 | 5 | -3 | 65* | 0
CC(C(=O)Nc1ccccc1Sc1ccccc1)N(c1ccccc1)S(C)(=O)=O (centres undefined) | 7 | 17 | 23 | 99* | 0
CCN1CCN(CCCOc2ccccc2-c2ccccc2)CC1 | x | x | x | 65* | 0
CCOC(=O)c1cccnc1SCC(=O)Nc1ccc(C)cc1 | 4 | 10 | 3 | 2 | 0
O=C(CN1C(=O)S/C(=C\C=C\c2ccccc2)C1=O)Nc1cccc(O)c1 | 105 | 154* | -19 | 18 | 0
CCOC(=O)C1=C(C)NC(SCC(=O)OC)=C(C#N)C1c1ccc(C(=O)OC)cc1 (centres undefined) | -3 | -10 | 16 | 2 | 0
CSc1ccc(S(=O)(=O)NC2CC2)cc1 | -4 | -1 | -9 | x | x
O=C(CSc1nc2ccccc2[nH]1)Nc1ccc2c(c1)CCC2 | 0 | -1 | -1 | 76* | 0
Cn1c(CS(=O)Cc2c(Cl)cccc2Cl)nnc1SCc1ccc(Cl)cc1 (centres undefined) | 26 | 61* | 19 | -1 | 0
CC(C)CCNC(=O)c1ccc2c(SCC(=O)O)c3c(nc2c1)CCCC3 | 17 | 62* | -4 | -3 | 1
COc1ccccc1N1CCN(C(=O)Nc2cccc(Cl)c2)CC1 | 12 | 4 | -4 | 78* | 0
COc1ccc(C2NC(=O)CCC2[N+](=O)[O-])c(OC)c1 (centres undefined) | 16 | 56* | -13 | x | x
CN1CCN(CC(O)(c2ccc(Cl)cc2)c2ccc(Cl)cc2)CC1 | 8 | 33 | 33 | 53* | 0
OC(COc1ccc2c(c1)OCO2)CN1CCc2ccccc2C1 (centres undefined) | 1 | 2 | -1 | 74* | 0
COc1cc(S(=O)(=O)N2CCC(O)(c3cccc(C(F)(F)F)c3)CC2)ccc1-n1cnnn1 | 0 | 4 | 61* | -3 | -1
CCOc1ccc(C(=O)NC(=S)Nc2ccccc2N2CCOCC2)cc1Br | -1 | 5 | 28 | 16 | 0
O=C(NCc1ccco1)c1ccc(N2CCOCC2)c([N+](=O)[O-])c1 | 0 | 6 | 1 | -4 | 1
O=C(N/N=C/C=C/c1ccco1)c1cccnc1 | -9 | -8 | -10 | -5 | 0

Bioassay records as filed in PubChem.
